Reference: ChEMBL document CHEMBL4257585, “Structure-Activity Relationships of Photoswitchable Diarylethene-Based β-Hairpin Peptides as Membranolytic Antimicrobial and Anticancer Agents” (J Med Chem, 2018)
Values after ≈ are worked out from the molar mass of the structure shown. Non-standard residues stand in square brackets, D forms with d. Residues, ends and D or L forms follow the SMILES beside them. Orn = NCCC[C@H](N)C(=O)O

How the values were obtained:
[1] = Hemolytic activity against human RBC assessed as hemolysis after 30 mins by colorimetric method; format: ADME, cell-based, Erythrocyte; conditions: human red blood cells (erythrocytes)
Outline: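 Human erythrocytes washed twice in isotonic 172 mM Tris-HCl, pH 7.6; peptides dissolved in DMSO, diluted in buffer, two independent 10-step 2-fold series from 256 or 192 μg/mL. HC50 extrapolated as 50% hemolysis concentration.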

[2] = Therapeutic index, ratio of HC50 for human RBC to MIC for Bacillus subtilis DSM 347; format: toxicity; conditions: human red blood cells versus Bacillus subtilis DSM 347
Outline: (§1)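 Ratio of HC50 (RBC) to HeLa IC50 or to MIC against B. subtilis or E. coli; values measured in mg/mL and recalculated to μM, 2-fold dilution without curve fitting, accuracy within a factor of 2.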

[3] = Therapeutic index, ratio of HC50 for human RBC to MIC for Escherichia coli DSM 1103; format: toxicity; conditions: human red blood cells versus Escherichia coli DSM 1103; outline: as §1
[4] = system: HeLa; test: Cytotoxicity against human HeLa cells assessed as reduction in cell viability after 24 hrs by MTT assay; format: functional, cell-based
Outline: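 HeLa cells seeded at about 5 × 10^4 cells/mL in DMEM with 10% FBS, 2 mM glutamine, gentamicin; 24 h adaptation (37 °C, 5% CO2), then 24 h peptide exposure. MTT 4 h, formazan in DMSO read at 570 nm. 2-fold series 256–0.5 (open) or 512–1 μg/mL (closed), four repetitions; IC50 extrapolated from killing curves. Closed form handled in dim light.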

[5] = Selective ratio of HC50 for human RBC to IC50 for human HeLa cells; format: toxicity; conditions: human red blood cells versus HeLa cells; outline: as §1
[6] = system: Bacillus subtilis; test: Antimicrobial activity against Bacillus subtilis DSM 347 after 22 hrs by resazurin dye based spectrophotometry; format: functional; conditions: DSM 347, 22 h
Outline: (§2)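 2-fold broth microdilution in Mueller–Hinton medium; peptide stocks 1024 μg/mL in 50% ethanol. Exponential-phase cultures diluted to OD550 0.2, then 1:100 (B. subtilis) or 1:1000 (E. coli), giving 5 × 10^5 CFU/mL per well. Incubated 22 h, 37 °C, static; then resazurin (0.2 mg/mL solution) added for 2 h at 37 °C, read visually and spectrophotometrically. Tested in both photoforms.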

[7] = system: Escherichia coli; test: Antimicrobial activity against Escherichia coli DSM 1103 after 22 hrs by resazurin dye based spectrophotometry; format: functional; conditions: DSM 1103, 22 h; outline: as §2

| SMILES | HC50 at 0.5 h [1] [µM] | selectivity ratio [2] | selectivity ratio [3] | IC50 [4] [µM] | selectivity ratio [5] | MIC [6] [µM] | MIC [7] [µM] |
| --- | --- | --- | --- | --- | --- | --- | --- |
| CC(C)C[C@@H]1NC(=O)[C@H](CCCCN)NC(=O)[C@H](C(C)C)NC(=O)C2=CC3=C4CCCC4=C4C=C(S[C@]4(C)[C@@]3(C)S2)C(=O)[C@H]2CCCN2C(=O)[C@H](CC(C)C)NC(=O)[C@H](CCCCN)NC(=O)[C@H](C(C)C)NC(=O)[C@H](CCCCN)N(C)C(=O)[C@@H](Cc2ccccc2)NC1=O | 22 | 7.3 | 0.2 | 24 | 0.9 | 3 (≈ 4.06 µg/mL) | 95 (≈ 129 µg/mL) |
| CC(C)C[C@@H]1NC(=O)[C@H](CCCN)NC(=O)[C@H](CCCN)NC(=O)C2=CC3=C4CCCC4=C4C=C(S[C@]4(C)[C@@]3(C)S2)C(=O)[C@H]2CCCN2C(=O)[C@H](CC(C)C)NC(=O)[C@H](CCCN)NC(=O)[C@H](C(C)C)NC(=O)[C@@H]2CCCN2C(=O)[C@@H](Cc2ccccc2)NC1=O | 17 | 5.7 | 1.4 | 12 | 1.4 | 3 (≈ 3.89 µg/mL) | 12 (≈ 15.5 µg/mL) |
| CC(C)C[C@@H]1NC(=O)[C@H](CCCCN)NC(=O)[C@H](C(C)C)NC(=O)[C@@H]2CCCN2C(=O)[C@@H](Cc2ccccc2)NC(=O)[C@H](CC(C)C)NC(=O)[C@H](CCCCN)NC(=O)[C@H](C(C)C)NC(=O)[C@H](CCCCN)NC(=O)C2=CC3=C4CCCC4=C4C=C(S[C@]4(C)[C@@]3(C)S2)C(=O)[C@H]2CCCN2C(=O)[C@H](CCCCN)NC1=O | 65 | 3.1 | 0.4 | 82 | 0.8 | 21 (≈ 32.9 µg/mL) | 164 (≈ 257 µg/mL) |
| CC[C@H](C)[C@@H]1NC(=O)c2cc(c(C)s2)C2=C(CCC2)c2cc(sc2C)C(=O)[C@H]2CCCN2C(=O)[C@H](CC(C)C)NC(=O)[C@H](CCCN)NC(=O)[C@H]([C@@H](C)CC)NC(=O)[C@@H]2CCCN2C(=O)[C@H]2CCCN2C(=O)[C@H](CC(C)C)NC(=O)[C@H](CCCN)NC1=O | 8 | 4 | 0.2 | 6 | 1.3 | 2 (≈ 2.52 µg/mL) | 51 (≈ 64.2 µg/mL) |
| CC(C)[C@@H]1NC(=O)C2=CC3=C4CCCC4=C4C=C(S[C@]4(C)[C@@]3(C)S2)C(=O)[C@H]2CCCN2C(=O)[C@H]([C@H](O)C(C)C)NC(=O)[C@H](CCCN)NC(=O)[C@H](C(C)C)NC(=O)[C@@H]2CCCN2C(=O)[C@@H](Cc2ccccc2)NC(=O)[C@H](C(C)C)NC(=O)[C@H](CCCN)NC1=O | 200 | 8 | 1 | 300 | 0.7 | 25 (≈ 32.1 µg/mL) | 200 (≈ 257 µg/mL) |
| CC(C)C[C@@H]1NC(=O)[C@H](CCCN)NC(=O)[C@H](C(C)C)NC(=O)[C@@H]2CCCN2C(=O)[C@@H](Cc2ccccc2)NC(=O)[C@H](CC(C)C)NC(=O)[C@H](CCCN)NC(=O)[C@H](C(C)C)NC(=O)[C@@H]2CCCN2C(=O)[C@@H](Cc2ccccc2)NC1=O (cyclo(V[Orn]L[dF]PV[Orn]L[dF]P)) [listing 1 of 2 here] | 10.5 |  |  | 3.5 |  |  |  |
| CC(C)C[C@@H]1NC(=O)[C@H](CCCN)NC(=O)[C@H](C)NC(=O)C2=CC3=C4CCCC4=C4C=C(S[C@]4(C)[C@@]3(C)S2)C(=O)[C@H]2CCCN2C(=O)[C@H](C)NC(=O)[C@H](CCCN)NC(=O)[C@H](C(C)C)NC(=O)[C@@H]2CCCN2C(=O)[C@@H](Cc2ccccc2)NC1=O | 175 | 4.4 | 0.8 | 106 | 1.7 | 40 (≈ 48.4 µg/mL) | 212 (≈ 257 µg/mL) |
| CC[C@H](C)[C@@H]1NC(=O)c2cc(c(C)s2)C2=C(CCC2)c2cc(sc2C)C(=O)[C@H]2CCCN2C(=O)[C@H]([C@@H](C)CC)NC(=O)[C@H](CCCN)NC(=O)[C@H](CC(C)C)NC(=O)[C@H](CC(C)C)N(C)C(=O)[C@@H](Cc2ccccc2)NC(=O)[C@H]([C@@H](C)CC)NC(=O)[C@H](CCCN)NC1=O | 3 | 1.5 |  | 3 | 1 | 2 (≈ 2.68 µg/mL) | 96 (≈ 129 µg/mL) |
| Cc1sc2cc1C1=C(CCC1)c1cc(sc1C)C(=O)[C@H]1CCCN1C(=O)[C@H](CC(C)C)NC(=O)[C@H](CCCCN)NC(=O)[C@H](C(C)C)NC(=O)[C@H](CCCCN)NC(=O)[C@H](CC(C)C)NC(=O)[C@@H]1CCCN1C(=O)[C@@H](Cc1ccccc1)NC(=O)[C@H](C(C)C)NC(=O)[C@H](CCCCN)NC(=O)[C@H](CC(C)C)NC(=O)[C@H](CCCCN)NC(=O)[C@H](C(C)C)NC2=O | < 1 | 0.1 |  | 5 | 0.2 | 9 (≈ 16 µg/mL) | 36 (≈ 64 µg/mL) |
| Cc1sc2cc1C1=C(CCC1)c1cc(sc1C)C(=O)[C@H]1CCCN1C(=O)[C@H](C(C)C)NC(=O)[C@H](CCCN)NC(=O)[C@H](C(C)C)NC(=O)[C@@H]1CCCN1C(=O)[C@@H](Cc1ccccc1)NC(=O)[C@H](C(C)C)NC(=O)[C@H](CCCN)NC(=O)[C@H](CCCn1cc(COCc3cn(CCC[C@@H]4NC(=O)c5cc(c(C)s5)C5=C(CCC5)c5cc(sc5C)C(=O)[C@H]5CCCN5C(=O)[C@H](C(C)C)NC(=O)[C@H](CCCN)NC(=O)[C@H](C(C)C)NC(=O)[C@@H]5CCCN5C(=O)[C@@H](Cc5ccccc5)NC(=O)[C@H](C(C)C)NC(=O)[C@H](CCCN)NC4=O)nn3)nn1)NC2=O | 1 | 1 |  | 23 |  | 1 (≈ 2.68 µg/mL) | 23 (≈ 61.7 µg/mL) |
| CC(C)C[C@@H]1NC(=O)[C@H](CCCN)NC(=O)[C@H](C(C)C)NC(=O)[C@@H]2CCCN2C(=O)[C@@H](Cc2ccccc2)NC(=O)[C@H](CC(C)C)NC(=O)[C@H](CCCN)NC(=O)[C@H](C(C)C)NC(=O)[C@@H]2CCCN2C(=O)[C@@H](Cc2ccccc2)NC1=O (cyclo(V[Orn]L[dF]PV[Orn]L[dF]P)) [listing 2 of 2 here] |  |  |  |  |  | 1.8 (≈ 2.05 µg/mL) | 28 (≈ 32 µg/mL) |
| Cc1sc2cc1C1=C(CCC1)c1cc(sc1C)C(=O)[C@H]1CCCN1C(=O)[C@H](C(C)C)NC(=O)[C@H](CCCN)NC(=O)[C@H](C(C)C)NC(=O)[C@H](CCCn1cc(COCc3cn(CCC[C@H]4C(=O)N[C@@H](C(C)C)C(=O)N[C@@H](CCCN)C(=O)N[C@@H](C(C)C)C(=O)N5CCC[C@@H]5C(=O)c5cc(c(C)s5)C5=C(CCC5)c5cc(sc5C)C(=O)N[C@@H]([C@H](O)C(C)C)C(=O)N[C@@H](CCCN)C(=O)N[C@@H](C(C)C)C(=O)N[C@H](Cc5ccccc5)C(=O)N4C)nn3)nn1)N(C)C(=O)[C@@H](Cc1ccccc1)NC(=O)[C@H](C(C)C)NC(=O)[C@H](CCCN)NC(=O)[C@H]([C@H](O)C(C)C)NC2=O | 1 | 0.3 |  | 24 |  | 3 (≈ 8.32 µg/mL) | 48 (≈ 133 µg/mL) |
| Cc1sc2cc1C1=C(CCC1)c1cc(sc1C)C(=O)[C@H]1CCCN1C(=O)[C@H](Cc1ccc(O)cc1)NC(=O)[C@H](CCCN)NC(=O)[C@H](C(C)C)NC(=O)[C@@H]1CCCN1C(=O)[C@@H](Cc1ccccc1)NC(=O)[C@H](Cc1ccc(O)cc1)NC(=O)[C@H](CCCN)NC(=O)[C@H](C(C)C)NC2=O | 4 | 1 |  | 23 | 0.2 | 4 (≈ 5.52 µg/mL) | 92 (≈ 127 µg/mL) |
| CCCCN1C(=O)[C@@H](Cc2ccccc2)NC(=O)[C@H](CC(C)C)NC(=O)[C@H](CCCN)NC(=O)[C@H]([C@@H](C)CC)NC(=O)c2cc(c(C)s2)C2=C(CCC2)c2cc(sc2C)C(=O)[C@H]2CCCN2C(=O)[C@H](CC(C)C)NC(=O)[C@H](CCCN)NC(=O)[C@H]([C@@H](C)CC)NC(=O)[C@@H]1CC(C)C | 3 | 0.3 |  | 4 | 0.8 | 12 (≈ 16.6 µg/mL) | 93 (≈ 128 µg/mL) |
